SIRT5 inh – inhibitors of human sirtuin-5 desuccinylase | inhibition, % at 15 µM | 330,000 compounds, 1.1% hits | Purified SirT5, succinyl-peptide AMC, trypsin-coupled fluorescence | AID 652115 | Q9NXA8; in the data active means inhibition above about 15%
miR122 inh – inhibitors of miR-122 in Huh7 cells | activation (reporter increase), % at 12.5 µM | AID 602342 | 340,000 compounds, 0.3% hits | Huh7 miR-122 Renilla luciferase sensor, 48 h; neutral wells = 0, positive control = 100;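 active means mean replicate activation score at least 90 and every replicate individually at or above 90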;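 further: higher luciferase means less miR-122 activity so hits act as miR-122 inhibitors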
E-sel inducer – E-selectin induction on HUVECs. P16581. HUVEC E-selectin immunofluorescence imaging; normalized: neutral wells 0, TNF-alpha wells 100. 260,000 compounds, 0.37% hits. activation, % at 7.58 µM;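 active means mean E-selectin-positive cell signal at least 10% of the positive control, reached in at least 60% of replicates, without over 20% cell loss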
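Assay system: HUVEC, human umbilical vein endothelial cells / Amount: 3,000 HUVEC/well / Controls: TNF-alpha positive control, DMSO neutral control / Compound dosing: single concentration / Medium: EGM-2 over gelatin coat / Evaluation: percent E-selectin-positive cells / Signal: immunofluorescence imaging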
FGF22 binding – FGF22 (human) thermal shift binding; Q9HCT0; 340,000 compounds, 1.5% hits; activity (Tm shift, normalised), % at 9.99 µM; recombinant FGF22 thermal shift, SYPRO orange fluorescence; percent of sucrose octasulfate shift, DMSO zero; AID 651658;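 active means mean Tm shift, scaled 0 neutral to 100 positive control, at about 1.3% or above, every replicate too, limit read from the data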
Target sequence (Q9HCT0 whole entry, looked up): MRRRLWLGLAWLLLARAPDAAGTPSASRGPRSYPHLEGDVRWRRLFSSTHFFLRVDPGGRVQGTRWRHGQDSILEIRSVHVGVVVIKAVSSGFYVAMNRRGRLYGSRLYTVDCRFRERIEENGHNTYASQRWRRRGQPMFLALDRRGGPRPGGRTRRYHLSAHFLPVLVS
S100A4 MyoIIA – S100A4-myosin IIA interaction inhibition. P26447. S100A4/TAMRA-MyoIIA peptide fluorescence polarization. inhibition, % at 10.7 µM. 360,000 compounds, 0.14% hits. AID 652163;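 active means mean inhibition of at least 70% across replicates, with every replicate also reaching that level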
Target sequence (P26447 whole entry, looked up): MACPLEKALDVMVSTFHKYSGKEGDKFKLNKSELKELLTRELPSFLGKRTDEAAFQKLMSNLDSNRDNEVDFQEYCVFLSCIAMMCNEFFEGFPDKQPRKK
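Compound dosing: one dose per compound; test system: human S100A4 monomer with TAMRA-labelled myosin IIA peptide; probe or stimulus: TAMRA-labelled myosin IIA heavy-chain peptide probe, 5 nM; medium: HEPES buffer with Ca2+, pH 7.2; schedule: 5 min incubation before reading; benchmarks: neutral control DMSO, positive control TFP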
Large screens that a line does not name were inactive; [ ] = remark or other dose. The list is not random: actives were taken first. Their share in the collection is about 2.5%.

COc1ccc(Nc2c(-c3ccc(OC)cc3)nc3cnccn23)cc1	none
CC1CCN(c2nc3c(=O)[nH]c(N)nc3n2[C@@H]2O[C@H](CO)[C@@H](O)[C@H]2O)CC1	E-sel inducer 69.0
CC(C)C#Cc1ccc2c(c1)O[C@H](CN(C)S(C)(=O)=O)[C@H](C)CN([C@H](C)CO)S2(=O)=O	none
Cc1ccc(S(=O)(=O)Nc2ccc3c(c2)C(=O)N([C@H](C)CO)C[C@H](C)[C@@H](CN(C)C(=O)Nc2ccc(C(F)(F)F)cc2)OCCCC[C@@H](C)O3)cc1	none
Cc1ccc(N(C(=O)CCCC(=O)Nc2ccccn2)C(C(=O)NC2CCCC2)c2ccc(O)cc2)cc1C (stereo not given)	none
C[C@H]1CN([C@@H](C)CO)C(=O)c2cccc(NC(=O)CCCCCC(=O)Nc3ccccc3N)c2O[C@@H]1CN(C)Cc1ccc(Cl)c(Cl)c1	none (no result: miR122 inh)
COCC(=O)N1CC2(CCN(C(C)=O)CC2)c2c([nH]c3cc(OC)ccc23)[C@@H]1CO	none (no result: SIRT5 inh, miR122 inh)
CCOC(=O)/C(C)=N/NC(=O)c1ccc([N+](=O)[O-])cc1	FGF22 binding 44 (no result: miR122 inh, E-sel inducer)
O=C(C[C@@H]1C[C@@H]2c3cc(NC(=O)NC4CCCCC4)ccc3O[C@@H]2[C@H](CO)O1)NCc1ccccc1	none
COc1ccc([Si](C)(C)[C@H]2[C@H](CCn3cc([C@H](O)c4ccccc4)nn3)O[C@@]3(C(=O)N(Cc4cccc(N5CCC5=O)c4)c4ccccc43)[C@@H]2C)cc1	none (no result: miR122 inh, E-sel inducer)
O=C(O)c1ccc2nc(-c3ccco3)c(-c3ccco3)nc2c1	SIRT5 inh 22 (no result: E-sel inducer)
O=C(NC1CCCCC1)N[C@H]1CC[C@@H](CCNS(=O)(=O)c2ccc(Cl)cc2)O[C@@H]1CO	none (no result: miR122 inh)
C[C@@H]1CCCCO[C@@H](CN(C)Cc2ccncc2)[C@H](C)CN([C@@H](C)CO)C(=O)c2cc(NS(=O)(=O)c3ccc(F)cc3)ccc2O1	none
CCC(=O)N1CCc2cc(Br)cc(S(=O)(=O)N(C)c3ccc(OC)cc3OC)c21	FGF22 binding 43.1
CC(C)c1ccc(NC2CCCN(C(=O)CC3CCCC3)C2)cc1 (stereo not given)	SIRT5 inh 34
O=C(CCCN1C(=O)/C(=C/c2ccccc2)SC1=S)Nc1ccc(C(=O)O)c(O)c1	SIRT5 inh 46 (no result: E-sel inducer)
COc1ccc(NC(=O)Nc2ccc3c(c2)CC(=O)N([C@H](C)CO)C[C@H](C)[C@@H](CN(C)S(=O)(=O)c2ccc(C)cc2)O3)cc1	SIRT5 inh 15.1 (no result: miR122 inh)
Cc1ccc(C)c(Nc2ccc3nonc3c2[N+](=O)[O-])c1	none (no result: E-sel inducer)
CC(=O)N1c2ccc(S(=O)(=O)N3CCC(C(=O)Nc4ncccc4C)CC3)cc2CC1C (stereo not given)	S100A4 MyoIIA 86.0 (no result: E-sel inducer)
CN(C)CCNC(=O)c1ccc2c(=O)n(Cc3ccc(Cl)cc3)c(=S)[nH]c2c1	none (no result: miR122 inh)
Cc1ccc(NS(=O)(=O)c2ccc(Cl)c(N=Nc3c(O)[nH]c(=O)[nH]c3=O)c2)cc1Cl	none (no result: E-sel inducer)
O=C(CCNC(=O)c1ccc([N+](=O)[O-])cc1)Nc1ccc(N2CCOCC2)cc1N1CCOCC1	FGF22 binding 43 (no result: miR122 inh, E-sel inducer)
Cc1cc(S(=O)(=O)NCCc2ccccc2)c(C)s1	miR122 inh 226 (no result: SIRT5 inh, E-sel inducer, FGF22 binding, S100A4 MyoIIA)
O=C(N/N=C/c1c[nH]c2ccccc12)c1ccc(Br)cc1	none
CC(=O)Nc1ccc(NC(=O)COc2ccc(Cl)cc2Cl)cc1	E-sel inducer 47.5
C[C@@H]1CN([C@@H](C)CO)C(=O)c2cc(-c3ccccc3F)cnc2O[C@@H]1CN(C)C(=O)CN(C)C	none
